experiment: Toxicity liver stage against HepG2, at 10uM; format: cell-based; design: test concentration 10 uM, cell line HepG2-A16-CD81EGFP; details: human, HepG2-A16-CD81EGFP cells; read-out: INHIBITION
Summary of the method: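 Uninfected HepG2-A16-CD81EGFP cells, 3 × 10^3 per well, 1536-well, plated on prespotted compound at 10 μM final, parasite-free screening media added to match infected plates; puromycin 10 μM positive, DMSO 0.5% negative; run in parallel with 48 h PbLuc assay at 37 °C, 5% CO2; viability by CellTiter-Glo luminescence, normalized to controls.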

Row | Structure (SMILES) | cytotoxicity at 10 µM [%]
1 | COCCN(CCOC)C(=O)c1cn(C(C)(C)C)c2ncccc12 | -1.14
2 | COCc1nnc(NC(=O)c2cn(C(C)C)c3ccc(OC)cc23)s1 | -5.86
3 | Cn1ccc2cc(C(=O)NC3CCS(=O)(=O)C3)ccc21 (configuration not stated) | 0.979
4 | CCCc1nnsc1C(=O)NCC1CCN(c2ncccn2)CC1 | 10.6
5 | COc1ccc(S(=O)(=O)NCCC(O)c2ccoc2)c(C)c1 (configuration not stated) | -0.608
6 | CC(=O)N1CCC2(CC1)[C@@H]1CN(Cc3cccnc3)C[C@@H]1C(=O)N2C | 4.73
7 | Cc1ccc(N2CCC3(CCN(Cc4ccccn4)CC3)CC2)nn1 | 7.37
8 | c1c(CN2CCCCC2)nc2n1CCN(CC1CC1)C2 | -113
9 | O=S(=O)(C1CC1)N1CCOC2(COCCN(c3ncccn3)C2)C1 (configuration not stated) | 8.55
10 | COCCN1Cc2ccccc2C2(CCN(C(=O)c3ccco3)CC2)C1 | 5.85
11 | Cn1ccnc1CN1CC2(CCN(Cc3ccncc3)C2)C1 | -5.76
12 | CCN1C[C@H]2CCN(c3ncccn3)CC[C@H]2S1(=O)=O | -7.08
13 | Cc1nnc(N2CCCC3(CN(Cc4nccn4C)CCO3)C2)o1 (configuration not stated) | -6.83
14 | COCC1c2c(cnn2C)CCN1Cc1ccsc1 (configuration not stated) | -13.3
15 | O=C(CSc1nnc2n1N=CN(c1ccccc1)C2)c1ccccc1 | 9.11
16 | COC(=O)c1ccc(C2CC(=O)Oc3cc(C)[nH]c(=O)c32)cc1 (configuration not stated) | -3.86
17 | CC(=O)N1CCC(Oc2ccc(C#N)cn2)CC1 | -17.3
18 | CC(C)(C)n1ncc2c1NC(=O)CC2c1ccc(OCC(N)=O)cc1 (configuration not stated) | 20.6
19 | CC(C)N1CCOCC2(CN(Cc3ccco3)CCO2)C1 (configuration not stated) | -7.53
20 | O=C1[C@H]2CCCC[C@H]2C(=O)N1c1cnn(Cc2cccc(F)c2)c1 | -5.24
21 | Cc1nn(C)c2c(NCCCn3cccn3)ncnc12 | -0.472
22 | Cc1ccnn1CCC(=O)N1CCCC[C@@]2(C)[C@@H]1CCC(=O)N2C | 3.38
23 | CC1CCc2nn(CCNC(=O)Cc3ccccc3F)c(=O)cc2C1 (configuration not stated) | 6.66

Row | Structure (SMILES) | cytotoxicity at 10 µM [%]
24 | CC(=O)N1CCC(c2nccnc2CNC(=O)c2cc[nH]n2)CC1 | -6.27
25 | COC(=O)[C@@H]1CN(C(=O)c2cscn2)C[C@H]1c1ccc(OC)cc1 | -31.6
26 | COc1cc(C2Nc3cc(Cl)ccc3C3=NCCN32)ccc1O (configuration not stated) | -29.3
27 | CS(=O)(=O)c1ccc(-c2nc(C(=O)N3CCCC3)n3ccccc23)cc1 | 6
28 | O=C(C1CCCC1)N1CCOc2cccc(F)c21 | -2.54
29 | COc1cc(C#N)ccc1OCC(=O)N(C1CC1)C(C)c1ccco1 (configuration not stated) | 1.18
30 | OCCCN1CCCC1c1cccc(Br)c1 (configuration not stated) | 5.71
31 | CS(=O)(=O)NC(=O)c1ccn(-c2ccc(Cl)c(Cl)c2)n1 | 6.96
32 | Cc1ccc(C)c(OCC(=O)NC2CCN(c3ccccn3)CC2)c1 | -3.42
33 | Cc1nc2n(n1)CC(NCc1nc(-c3cccs3)no1)CC2 (configuration not stated) | -1.66
34 | Cc1cccc2c1OCCC2NCc1c(C(C)C)nn(C)c1N(C)C (configuration not stated) | 0.423
35 | O=C1CN(C(=O)c2cc3c(F)cc(Br)cc3[nH]2)CCN1 | 0.0723
36 | CN(C)C1CCCN(C(=O)NCCC(=O)N2CCCCCC2)C1 (configuration not stated) | -6.45
37 | O=C(c1ccc(-n2ccnc2)cc1)N1CCN(c2cnccn2)CC1 | -5.63
38 | COC(=O)c1cc(NS(=O)(=O)c2cn(C)cn2)c(F)cc1F | 14.8
39 | CCNC(=O)CN1CCC(c2cc(OC)cc(OC)c2)C1 (configuration not stated) | -5.66
40 | Cc1ccc(C(=O)NCCCNS(C)(=O)=O)cc1C | -1.66
41 | O=C(CCS(=O)(=O)C1CCCC1)N1CCCC1c1ccsc1 (configuration not stated) | 1.06
42 | CCc1cnc(CN(C)C2CCN(CCNS(=O)(=O)CC)C2)o1 (configuration not stated) | 8.94
43 | NC(=O)c1cnc(NC2CCC(c3ccccc3)CC2)c(Cl)c1 (configuration not stated) | 27.2
44 | COc1ccccc1NCC(=O)NCc1cc[nH]n1 | 1.87
45 | CCOc1cccc(COC(=O)c2ccc(Cl)cn2)n1 | -3.44
46 | Cn1cnnc1Sc1ccc(NC(=O)C2CC2)cc1Cl | 0.118

Row | Structure (SMILES) | cytotoxicity at 10 µM [%]
47 | O=C(c1cccc2cc[nH]c12)N1CCC2(CCOC2)C1 (configuration not stated) | -152
48 | CC1CN(C(=O)NCCc2nc(C(C)C)no2)CCO1 (configuration not stated) | -0.745
49 | Cc1ccc(N(C)CC(O)COCc2ccccc2)c(C)c1 (configuration not stated) | 3.67
50 | Cc1nc(S(=O)(=O)CCn2cccn2)n(C2CCCC2)c1C | -0.829
51 | Cc1nnc2n1CCN(Cc1nc3c(F)cccc3[nH]1)C2 | -2.3
52 | CCN(Cc1nc(Cc2ccccc2)no1)C1CC1 | 6.26
53 | CC1(C)Cc2ccc(C(=O)NC3CCOCC3)c(O)c2O1 | -7.92
54 | NC(=O)CN(C(=O)Cc1ccc(C(F)(F)F)cc1)C1CCCC1 | -3.41
55 | CC(c1ccccc1)N(C)C(=O)Cn1cc(NC(=O)C(C)(C)C)cn1 (configuration not stated) | 4
56 | O=C(c1ccn(-c2ccccc2Cl)n1)N1CCSCC1 | 15.6
57 | O=C(NCCCn1cccn1)C1(c2ccc(F)cc2)CC1 | -6.13
58 | COc1cccc(NC(=O)N(CCO)Cc2ccsc2)c1 | -9.87
59 | Cn1nc(CN2CCCCC2)c2c1CN(C(=O)c1cccc(Cl)c1)C2 | -1.35
60 | OCCNc1nccc(-c2c[nH]nc2-c2ccco2)n1 | -6.47
61 | COc1ccc(OC)c(-n2cnnc2COC(C)C)c1 | -6.57
62 | CCOc1ncccc1Cn1cc(-c2nccn2C)nn1 | -1.38
63 | Cc1cc(C)c2c(NCc3nncn3C3CCCCC3)ncnc2n1 | -0.404
64 | O=C(CN1CCOCS1(=O)=O)NCc1ccccc1 | 1.09
65 | OC1(CNCCc2nc3c(s2)CCCC3)CCNC1 (configuration not stated) | 1.44
66 | COCCN1CCN(C(=O)c2ccccc2C(C)=O)[C@H]2CS(=O)(=O)C[C@H]21 | -5.95
67 | CN(C)CCNc1cc(-c2ncccc2O)c2cc[nH]c2n1 | 7.28
68 | Cc1nccnc1N1C[C@H](NC(=O)CNS(C)(=O)=O)[C@@H](C2CC2)C1 | -10.3
69 | Cc1cc(C)c(C(=O)N(CCO)Cc2ccccc2F)c(=O)[nH]1 | -0.626

Row | Structure (SMILES) | cytotoxicity at 10 µM [%]
70 | Cc1nc(N(C)C)nc(NCCc2ccccn2)c1C | 4.59
71 | CCOC(=O)CC(C)NC(=O)c1cn(Cc2ccccc2F)nn1 (configuration not stated) | -4.75
72 | Cc1cc(NC2CCC(=O)N(C)C2)n2nccc2n1 (configuration not stated) | -0.714
73 | CCn1ncnc1C(C)NC(=O)C1CCN(C2CCCCC2)CC1 (configuration not stated) | -149
74 | COc1ccc(OCCN2CCOCS2(=O)=O)cc1 | 2.6
75 | COc1ccc2c(c1)OCC(CNC(=O)c1cnc(NC(C)C)nc1)C2 (configuration not stated) | -5.07
76 | Cc1nonc1CC(=O)N1CCC2(CCCN(C3CCOCC3)C2=O)C1 (configuration not stated) | -95.3
77 | CN(CCCOc1ccccc1Cl)C(=O)CN1C(=O)CCNC1=O | -1.97
78 | CCc1cc(N[C@@H]2CC[C@@H](N)C2)n2nc(C)c(C)c2n1 | 2.2
79 | CC(C)[C@@H]1CN(C(=O)CCc2ccc(F)cc2)C[C@H]1C(=O)O | -3.97
80 | O=C(CCC(=O)N1CCC(OCc2cccnc2)CC1)c1ccccc1 | -3.33
81 | CCOC(=O)CC1CCCCN1C(=O)c1cc(C)oc1C (configuration not stated) | 5.44
82 | CC(=O)NCCNc1nccc(CCC(F)(F)F)n1 | -146
83 | Cc1cc(C(=O)N2CCC3(CCCN(CC4CC4)C3=O)C2)c(C)n1C (configuration not stated) | -5.5
84 | Cc1nnc(NC(=O)NCc2ccc(N3CCOCC3)nc2)s1 | -6.21
85 | Cc1cc(CN2CCN(C(=O)NCCc3csc(C)n3)CC2)on1 | -2.68
86 | CC1CN(CC(=O)NC(C2CC2)C2CC2)CCN1Cc1nccn1C (configuration not stated) | -6.48
87 | Cc1nnc(C(C)N2CCN(Cc3ccc(C(F)(F)F)cc3)CC2)o1 (configuration not stated) | 8.15
88 | c1cnn(CC2CCCCN2Cc2noc(C3CC3)n2)c1 (configuration not stated) | -3.48
89 | CNc1nc(CNC(=O)Nc2cc(Cl)ccc2F)cs1 | -6.95
90 | Cc1cccc(C)c1OCCNC(=O)C(C)n1cncn1 (configuration not stated) | -1.46
91 | CC(O)CN1CCN(C(=O)c2ccc(N3CCCC3)nn2)CC1 (configuration not stated) | -17.3
92 | CCCc1nc(CN2CCOC(Cn3cccn3)C2)no1 (configuration not stated) | -27.1

Row | Structure (SMILES) | cytotoxicity at 10 µM [%]
93 | Cc1cnn(CC2CCCN2CC(=O)NC2CCN(C3CC3)CC2)c1 (configuration not stated) | 0.109
94 | O=C(Cc1csc(-c2ccco2)n1)N1CCN(c2ccccc2O)CC1 | -10.7
95 | CC1CCN(CCNC(=O)c2ccn(-c3ccc(F)cc3)n2)CC1 | -15.6
96 | CC(C)(C)c1nc(CN2CCCC(c3noc(C4CC4)n3)C2)no1 (configuration not stated) | -14.4
97 | Cc1nn(C)c(N(C)C)c1CNC(C)COc1ccc(F)cc1F (configuration not stated) | -9.78
98 | Cc1nc(CN(C)C2CCN(CCc3ccccn3)C2)no1 (configuration not stated) | -3.85
99 | O=S(=O)(CCN1CCCC1Cn1cncn1)c1ccccc1 (configuration not stated) | -21
100 | O=C(Cc1cn2ccccc2n1)N1CCCC(n2ccnc2)C1 (configuration not stated) | -22.4
101 | O=C(NCc1csc(Br)c1)c1cnccn1 | -23.3
102 | CCc1n[nH]c(C2CN(C(=O)c3ccc4c(c3)CCCC4)CCO2)n1 (configuration not stated) | -16.1
103 | CNC(=O)NC(=O)CN1CCCC(Cc2ccccc2OC)C1 (configuration not stated) | 4.95
104 | Cn1cnnc1C1CCCN(C(=O)NCCc2ccccn2)C1 (configuration not stated) | -21.5
105 | CC(C)NC(=O)N1CCc2c(CNc3ncccn3)cncc2C1 | 5.83
106 | Cc1nc(CN2C(=O)C[C@H]3[C@H]2CCN3C2CCOC2)cs1 (some centres not stated) | -139
107 | CN1CC(=O)N(c2ccsc2)CC12CCN(S(=O)(=O)c1ccccc1)C2 (configuration not stated) | 1.5
108 | Cc1ccc(N2C[C@H]3CCC[C@@]3(COc3cccnc3)C2)nn1 | 9.43
109 | O=C(NCCO)C1(Cc2ccccc2-c2cccnc2)CCOCC1 | -31.8
110 | CN(C)Cc1nn(C)c2c1CCN(C(=O)c1cnccn1)C2 | -134
111 | Cc1cccc(CN2C[C@@H]3COC[C@]3(COc3cccnc3)C2)n1 | 11.4
112 | O=C(CCO)N1C[C@@H]2CC[C@H]1CN(C1Cc3ccccc3C1)C2 | -0.608

— ChEMBL document CHEMBL4513216, “Probing the Open Global Health Chemical Diversity Library for Multistage-Active Starting Points for Next-Generation Antimalarials” (ACS Infect Dis, 2020)
